AI-2 QS modul: Vibrio harveyi AI-2 quorum sensing modulation; actives 0.4% (n = 300,000); Vibrio harveyi JMH597 AI-2 luminescence/OD600 ratio, 9 h; stronger effect = lower value; strain lacks LuxN and CqsS sensors; 0 = neutral-control median; AID 2094; activity change, % at 7.5 µM; in the data active = activity change below about -75%, passing the limit was not always enough; inconclusive = no clear call, values can overlap the other calls;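 note: luminescence divided by OD600 gain over 9 h not by final OD600 alone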
V-ATPase pHluor: yeast V-ATPase proton transport regulation by pHLuorin; S. cerevisiae, pHLuorin cytosolic pH fluorescence; response, % at 10 µM; actives 0.37% (n = 350,000); in the data active = response mostly above about 7.3%, no sharp cut-off; inactive = mostly below about 5.4%; note: actives read high
NRP1-CendR mod: modulators of CendR peptide binding to human neuropilin-1; O14786; FAM-RPARPAR peptide binding to NRP-1, fluorescence polarization; inhibition, % at 25 µM; actives 0.85% (n = 360,000); AID 602438;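 active = inhibition or corrected inhibition above about 18%, plus a signal ratio from 0.5 to 1.5, limit read from the data, passing the limit was not always enough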
T cruzi repl: blocks replication of Trypanosoma cruzi. actives 1.4% (n = 300,000). inhibition, % (concentration not given with the values). T. cruzi beta-gal in NIH3T3, luminescence, 90 h;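 active = mean inhibition across valid replicates above about 55%, limit read from the data; inconclusive = mean below that limit but half or more replicates reach it; inactive = mean below it, under half of replicates reach it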;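 note: signal also drops with host cell toxicity which is not excluded here; higher percent means less beta-gal luminescence so fewer parasites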
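System: Mouse NIH/3T3 fibroblasts infected with β-gal-expressing T. cruzi Tulahuen C4 | Quantity: NIH/3T3 cells, 5,000 per well | Reagent: 5000 reporter trypomastigotes per well | Dosing: Compound pinned at 50 nL/well, DMSO | Schedule: 3 h host attachment, then at least 90 h co-culture | Detection: GalScreen luminescence, 60 min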
CR mimetic SO: lowers age-related superoxide in aged yeast cells; superoxide response (% of plate mean), % at 10 µM; S. cerevisiae aged cells, superoxide DHE fluorescence; stronger effect = lower value; actives 0.18% (n = 330,000); AID 2690;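 active = superoxide response under a set limit, about three screen SD below normal, cut at about 65% in these data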;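 note: yeast aged for seven days with compound at 30 °C before DHE staining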
HIF activator: HIF pathway transcriptional activation; U2OS HRE-luciferase reporter, luminescence; normalized: DMSO 0%, desferrioxamine 100%; activation, % at 7.5 µM (by protocol); actives 0.32% (n = 300,000); AID 1910;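 active = mean activation of at least 10% of the iron chelator positive control signal, with at least half of replicates also reaching 10%; inconclusive = mean and replicate majority disagree about reaching 10%; inactive = mean and most replicates under 10%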
A number is an active result; 0 = inactive; ? = inconclusive; - = no result shown. This is a sample that favours compounds with a hit; in the whole collection about 3% have one here.

SMILES | AI-2 QS modul | V-ATPase pHluor | NRP1-CendR mod | T cruzi repl | CR mimetic SO | HIF activator
Cc1cc(C)nc(SCC(=O)Nc2nccs2)n1 | 0 | 0 | 0 | 0 | 0 | 0
C#CCNC(=O)c1ccc(OCc2ccccc2)cc1Cl | 0 | 0 | 0 | 0 | 0 | 0
O=C(COC(=O)CCNS(=O)(=O)c1ccc(Cl)cc1)NCc1ccco1 | 0 | 0 | 19 | 0 | 0 | 0
O=C(c1ccco1)N1CCN(C(=O)c2cc(-c3ccccc3)nc3ccccc23)CC1 | 0 | 0 | 0 | 0 | 0 | 0
COc1ccc(Nc2ccc3c(c2)=NC2(CCCCC2)[N+]=3[O-])cc1 | 0 | 0 | 0 | 58.4 | 0 | 0
Cc1nnc(SCC(=O)Nc2nc3ccccc3s2)n(N)c1=O | 0 | 0 | 0 | 0 | 0 | 0
CCN(Cc1ccc(C#CCCO)cc1)CC1CCCN(CCc2cccc(F)c2)C1 (stereo unspecified) | 0 | 0 | 0 | 64 | 0 | 0
O=C1Nc2ccc(C(=O)O)c(O)c2C1=O | - | 0 | 0 | - | - | -
O=[N+]([O-])c1nn(-c2ccc3c(c2)OCCO3)n(O)c1=NCc1ccc(F)cc1 | 0 | 0 | 0 | 61 | 0 | 0
COCC(=O)Nc1ccccc1NC(C)=O | 0 | 0 | 0 | 0 | 0 | 0
Cc1ccccc1Nc1cc(=O)oc2ccccc12 | 0 | 0 | 22.1 | 0 | 0 | 0
COc1cc(/C=N/NC(N)=S)cc(Br)c1OCc1ccccc1F | 0 | 0 | 0 | 0 | 0 | 0
O=C(c1ccc(NC2=NC3CS(=O)(=O)CC3S2)cc1)N1CCN(C(=O)c2ccco2)CC1 (stereo unspecified) | - | 0 | 0 | - | 0 | -
CSCCC(NS(=O)(=O)c1ccccc1F)C(=O)NCC(C)(C)N1CCOCC1 (stereo unspecified) | - | 0 | 0 | - | 0 | -
O=C(/C=C/c1ccccc1)c1cc(Br)ccc(=O)c1O | 0 | 0 | 0 | 0 | 0 | 0
CCN(CC)CCN(C(=O)c1ccc2c(c1)OCCO2)c1nc2ccc(C)cc2s1 | 0 | 0 | 0 | 69 | 0 | 0
NC(=S)N/N=C/c1ccc(-c2ccccc2)o1 | ? | 0 | 0 | 0 | 0 | 0
CC(C)=CCc1c(-c2ccc(O)cc2O)oc2cc3c(c(O)c2c1=O)C=CC(C)(C)O3 | 0 | - | - | 0 | 0 | 0
Cc1ccc(OCCOCCN2CCCC2)c(Br)c1 | 0 | 0 | 0 | 56.7 | 0 | 0
C=CCOC(=O)C(C#N)c1nc2ccccc2nc1N1CCN(Cc2ccc3c(c2)OCO3)CC1 (stereo unspecified) | 0 | 0 | 0 | 57 | 0 | 0
Cc1ccccc1NC(=S)N=Nc1c(O)n(C)c2ccc(S(=O)(=O)N3CCOCC3)cc12 | 0 | 0 | 0 | 0 | 0 | 0
CC(C)c1ccc2[nH]c(O)c(N=NC(=O)c3cccc(S(=O)(=O)N4CCCCC4)c3)c2c1 | 0 | 0 | 0 | 69 | 0 | 0
Cc1ccc2nc(-c3ccccn3)c(NC3CCCC3)n2c1 | 0 | 0 | 0 | 68 | 0 | 0
COc1cc(CNC2CCCC2)cc(Cl)c1OCc1ccccc1Cl | 0 | 0 | 0 | 77.5 | 0 | 0
COc1cccc(C(=O)N/N=C(/c2ccccc2)c2ccccn2)c1 | 0 | 0 | 0 | 54.7 | 0 | 11.1
SMILES | AI-2 QS modul | V-ATPase pHluor | NRP1-CendR mod | T cruzi repl | CR mimetic SO | HIF activator
COCc1c(C(=O)N2CCN(Cc3ccc4c(c3)OCO4)CC2)oc2ccccc12 | - | 0 | 25.6 | - | 0 | -
COc1ccc2nc(C)cc(N/N=C/c3ccccc3)c2c1 | - | 0 | 0 | - | 0 | -
Cc1ncc(CO)c(/C=N/Nc2ccc(C(F)(F)F)cn2)c1O | 0 | 0 | 0 | 0 | 0 | 9.6
O=C(C#Cc1ccccc1)c1ccco1 | -94 | 0 | 0 | 0 | 0 | 0
Cc1ccc2nc(SCc3nnc(-c4ccccc4Br)o3)[nH]c2c1 | 0 | 0 | 33.3 | 0 | 0 | 0
CC(NC(=O)c1cc2cc([N+](=O)[O-])ccc2oc1=O)C1CCCO1 (stereo unspecified) | 0 | 0 | 0 | 0 | 0 | 0
COc1ccccc1C(c1nnnn1Cc1ccco1)N1CCN(c2cccc(C)c2C)CC1 (stereo unspecified) | 0 | 0 | 0 | 73.6 | 0 | 0
COC(=O)[C@@H]1C[C@@]2(O)[C@@H](O)[C@@H](O)[C@@H](O)C[C@H]2N1Cc1ccc(C(F)(F)F)cc1 | 0 | 0 | 0 | 0 | 0 | 0
c1ccc(COc2ccccc2CNC23CC4CC(CC(C4)C2)C3)cc1 | 0 | 0 | 0 | 56 | 0 | 0
NC(=O)COC(=O)c1c2c(nc3ccccc13)CCC2 | 0 | 0 | 20 | 0 | 0 | 0
CC(=O)OCCCNc1cc(Sc2nc3ccccc3s2)c2nonc2c1[N+](=O)[O-] | 0 | 0 | 0 | 69 | 0 | 0
COc1ccc(OCCC(=O)N2CCN(C)CC2)cc1 | 0 | 0 | 0 | 0 | 0 | 0
Cc1cccn2cc(CSc3nnc(Nc4ccc(C(C)C)cc4)s3)nc12 | 0 | 0 | 0 | 0 | 0 | 0
Cc1noc(C)c1COc1ccc(C(=O)NCC2CCCO2)cc1 (stereo unspecified) | 0 | 0 | 0 | 0 | 0 | 0
CCOC(=O)c1[nH]c2ccc(Br)cc2c1NC(=O)CCN1CCCC(C)(C)C1 | 0 | 0 | 29 | 0 | 0 | 0
Cc1ccc(C)c(S(=O)(=O)N2CCN(C(=O)CCCc3c[nH]c4ccccc34)CC2)c1 | 0 | 0 | 0 | 64 | 0 | 0
Cc1ccc(-n2nnnc2C(Cl)c2nnnn2-c2ccc(C)cc2)cc1 | 0 | 0 | 0 | 55 | - | 0
Cc1cc(C)c2nc(N(CCCN(C)C)C(=O)C3=COCCO3)sc2c1 | 0 | 0 | 0 | 0 | 0 | 0
COC(=O)c1ccc(C2/C(=C(/O)c3ccc4c(c3)CC(C)O4)C(=O)C(=O)N2Cc2cccnc2)cc1 (stereo unspecified) | 0 | 0 | 0 | 0 | 0 | 0
CCOc1cc(C2NC(=O)NC(c3ccccc3)=C2C(C)=O)ccc1OCC(N)=O (stereo unspecified) | 0 | 0 | 47 | 0 | 0 | 0
CC(=O)OCCNc1cc(SCc2ccco2)c2nonc2c1[N+](=O)[O-] | 0 | 0 | 27 | 0 | 0 | 0
CN(C)CCN(C(=O)c1ccc(S(=O)(=O)N2CCc3ccccc32)cc1)c1nc2ccc(F)cc2s1 | 0 | 0 | 0 | 63 | 0 | 0
Cn1cccc1/C=C1\SC(=S)N(Nc2ccccc2)C1=O | 0 | 0 | 0 | 64 | 0 | 0
Cc1ccc(OCc2cc(C(=O)N(CCO)Cc3cccs3)no2)cc1C | 0 | 0 | 0 | 0 | 0 | 0
O=S(=O)(Nc1ccc(Cl)cc1NS(=O)(=O)c1ccccc1)c1ccccc1 | - | 0 | 17 | - | - | -
O=C(CC(c1ccccc1)c1ccccc1)Nc1ccncc1 | 0 | 0 | 0 | 0 | 0 | 0
O=S(=O)(Nc1ccc(Nc2ccccc2)cc1)c1ccc(F)cc1 | -95 | 0 | 0 | 0 | 0 | 0
